Measurements as given in ChEMBL document CHEMBL3734722, “Structural Elucidation of a Small Molecule Inhibitor of Protein Disulfide Isomerase” (ACS Med Chem Lett, 2015).
Blank lines part the entries; values can stand above or below the molecule they belong to. Active and inactive are the calls of the source. The calls are words filed in the database; no cut-off is given here.

How the values were obtained:
[1] = Intrinsic clearance in mouse liver microsome at 0.5 microM incubated upto 45 mins by LC-MS/MS analysis; format: ADME; conditions: microsomes, 0.75 h
How it was run: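 Mouse liver microsome incubation; intrinsic clearance expressed as mL/min/g, with 7-ethoxycoumarin as reference compound.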

[2] = Plasma protein binding in mouse at 2000 ng/ml for 4 hrs by LC-MS/MS analysis; format: ADME, cell-free; conditions: read-out: PPB (converted)
PC-12 [3] = test: Neuroprotective activity against rat PC12 cells expressing mutant HTT-Q103 assessed as cell viability by alamar blue assay; format: functional, cell-based
How it was run: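 PC12 cells stably carrying inducible mutant HTT plasmid (mHTT-Q103); expression induced, causing death within 48 h. Serial-dilution dose–response; after 48 h Alamar blue added and fluorescence read. Data as mean percent of DMSO-treated uninduced cells ± SD; EC50 from curve.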

[4] = target: Protein disulfide-isomerase (Homo sapiens) (UniProt P07237); test: Binding affinity to PDI catalytic domain a (unknown origin) after 1 hrs by intrinsic tryptophan fluorescence assay
How it was run: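 PDIa intrinsic Trp fluorescence recorded with varying securinine concentrations; emission spectra taken and intensity at 330 nm normalized; Kd derived from concentration-dependent quenching.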

PC-12 [5] = test: Neuroprotective activity against rat PC12 cells expressing mutant HTT-Q103 assessed as increase in cell viability compound preincubated for 0,1,2,or 3 days in PC12 growth medium followed by cells addition measured after 48 hrs by alamar blue assay; format: functional, cell-based
How it was run: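 Compound held at 37 °C for 0, 1, 2 or 3 days in PC12 growth medium, then aliquots added to induced PC12 mHTT-Q103 cells. After 48 h treatment, Alamar blue added and viability quantified by fluorescence plate reader.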

[6] = target: Protein disulfide-isomerase (Homo sapiens) (UniProt P07237); test: Irreversible binding affinity to PDI catalytic domain a (unknown origin) at 4.5 mM measured after 100 fold dilution for 2 hrs by intrinsic tryptophan fluorescence assay
How it was run: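 Jump-dilution reversibility test: PDIa (1 mM) incubated with ligand at 4.5 mM, complex diluted 100-fold (to 45 μM ligand, 10 μM PDIa) and dialysed, then Trp emission spectra recorded. Phenylarsine oxide, a covalent vicinal-thiol modifier, processed identically as control.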

[7] = Half life in mouse plasma at 1 uM for 120 mins by LC-MS/MS analysis; format: ADME, cell-free

Chain of Protein disulfide-isomerase (Homo sapiens) (P07237 18-508 limits assumed): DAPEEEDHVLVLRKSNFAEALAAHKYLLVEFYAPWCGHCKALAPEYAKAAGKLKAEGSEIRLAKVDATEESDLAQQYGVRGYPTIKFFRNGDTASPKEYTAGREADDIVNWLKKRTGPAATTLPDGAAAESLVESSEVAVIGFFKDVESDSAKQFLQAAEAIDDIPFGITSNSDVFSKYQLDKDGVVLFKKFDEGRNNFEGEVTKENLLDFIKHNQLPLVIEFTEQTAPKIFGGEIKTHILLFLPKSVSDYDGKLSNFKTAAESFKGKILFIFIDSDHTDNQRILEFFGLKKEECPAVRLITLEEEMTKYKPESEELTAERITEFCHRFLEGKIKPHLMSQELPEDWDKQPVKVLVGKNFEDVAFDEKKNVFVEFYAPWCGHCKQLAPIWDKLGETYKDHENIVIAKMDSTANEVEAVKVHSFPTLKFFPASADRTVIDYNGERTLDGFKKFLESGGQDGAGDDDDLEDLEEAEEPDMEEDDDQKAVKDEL

CLint [1]: 24.58 mL/min/g
Structure (SMILES): CCOc1ccc2ccc(=O)oc2c1 [ETHOXYCOUMARIN]

Structure (SMILES): CC(=O)CC(c1ccccc1)c1c(O)c2ccccc2oc1=O (stereo not given) [WARFARIN]
fraction unbound at 4 h, 2000 ng/ml [2]: 0.06

Structure (SMILES): CC(C)C1OCCN1CC1COC2(CCCCC2)O1 (stereo not given)
Activity (PC-12 [3]): inactive

Structure (SMILES): O=C1C=C2C=C[C@H]3C[C@@]2(O1)[C@H]1CCCCN31
Activity [4]: Dose-dependent effect | EC50 (PC-12 [3]): 3.3 µM | Activity (PC-12 [5]): Active | Activity [6]: Active | CLint [1]: 8.3 mL/min/g | half-life at 1 µM [7]: 1.6 h | fraction unbound at 4 h, 2000 ng/ml [2]: 0.51
